Screening results from PubChem.
SIRT5 block – blocks human SIRT5 desuccinylation of peptide; Q9NXA8; Purified SirT5, succinyl-peptide AMC, trypsin-coupled fluorescence; 330,000 compounds, 1.1% hits; inhibition, % at 15 µM; in the data active = inhibition above about 15%
Target sequence (Q9NXA8 whole entry, looked up): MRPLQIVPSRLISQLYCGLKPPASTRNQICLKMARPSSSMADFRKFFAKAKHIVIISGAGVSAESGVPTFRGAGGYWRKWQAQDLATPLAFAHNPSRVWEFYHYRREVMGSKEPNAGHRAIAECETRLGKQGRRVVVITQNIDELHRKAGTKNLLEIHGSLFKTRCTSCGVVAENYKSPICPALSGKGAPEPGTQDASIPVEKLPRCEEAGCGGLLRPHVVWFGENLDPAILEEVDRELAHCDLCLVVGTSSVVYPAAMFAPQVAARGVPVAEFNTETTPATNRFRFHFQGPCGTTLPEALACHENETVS
S100A4 inh HTS – blocks human S100A4 binding to myosin IIA peptide. P26447. S100A4/TAMRA-MyoIIA peptide fluorescence polarization. inhibition, % at 10.7 µM. 360,000 compounds, 0.14% hits;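 active = mean inhibition of at least 70% across replicates, with every replicate also reaching that level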
Target sequence (P26447 whole entry, looked up): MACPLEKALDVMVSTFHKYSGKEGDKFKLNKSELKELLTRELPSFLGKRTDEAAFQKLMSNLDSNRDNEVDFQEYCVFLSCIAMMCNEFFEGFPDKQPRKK
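incubation = readout 5 min after mixing, signal stable up to 60 min | system = S100A4 monomer protein | buffer or medium = HEPES pH 7.2 with CaCl2, KCl, NaCl, DTT, Triton | benchmarks = neutral control DMSO, positive control TFP | also added = fluorescent myosin IIA peptide, 5 nM | compound dosing = one concentration per compound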
FGF22 binding – shifts melting point of recombinant human FGF22; Q9HCT0; recombinant FGF22 thermal shift, SYPRO orange fluorescence; percent of sucrose octasulfate shift, DMSO zero; activity (Tm shift, normalised), % at 9.99 µM; 340,000 compounds, 1.5% hits; AID 651658;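 active = mean Tm shift, scaled 0 neutral to 100 positive control, at about 1.3% or above, every replicate too, limit read from the data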
Target sequence (Q9HCT0 whole entry, looked up): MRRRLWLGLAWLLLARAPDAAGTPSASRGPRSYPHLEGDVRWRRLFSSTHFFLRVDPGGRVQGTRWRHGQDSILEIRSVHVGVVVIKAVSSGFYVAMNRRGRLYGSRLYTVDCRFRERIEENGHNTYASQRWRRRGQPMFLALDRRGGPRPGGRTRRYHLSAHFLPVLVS
E-sel inducer – induces E-selectin expression in human endothelial cells; P16581; HUVEC E-selectin immunofluorescence imaging; normalized: neutral wells 0, TNF-alpha wells 100; activation, % at 7.58 µM; 260,000 compounds, 0.37% hits;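 active = mean E-selectin-positive cell signal at least 10% of the positive control, reached in at least 60% of replicates, without over 20% cell loss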
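Read-out basis: % PE-positive cells; Test system: HUVEC primary endothelial cells; Technique: immunofluorescence imaging; Dosing: single-point compound dose.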
miR-122 sensor – inhibitors of miR-122 in Huh7 cells; Huh7 miR-122 Renilla luciferase sensor, 48 h; neutral wells = 0, positive control = 100; activation (reporter increase), % at 12.5 µM; 340,000 compounds, 0.3% hits; AID 602342;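 active = mean replicate activation score at least 90 and every replicate individually at or above 90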;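 note: higher luciferase means less miR-122 activity so hits act as miR-122 inhibitors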
* = called active by the depositor; nt = no result shown; [ ] = remark or other dose. This is a sample that favours compounds with a hit; in the whole collection about 2.5% have one here.

SMILES	SIRT5 block	S100A4 inh HTS	FGF22 binding	E-sel inducer	miR-122 sensor
Cc1ccc(S(=O)(=O)N(C)C[C@H]2OCCCC[C@H](C)Oc3ccc(NS(=O)(=O)c4ccc(Cl)cc4)cc3C(=O)N([C@H](C)CO)C[C@H]2C)cc1	25.9*	-1.9	-0.1	0.1	0.9[16.7 µM]
CC(Oc1ccccc1)C(=O)Nc1nnc(C2CCCCC2)s1 (stereo not given)	22.0*	-8.6	-0.3	nt	nt
C[C@H](CO)N1C[C@H](C)[C@@H](CN(C)Cc2ccncc2)Oc2ncc(C#Cc3ccncc3)cc2C1=O	nt	nt	nt	-0.2	1.8[16.7 µM]
Cc1nc(-c2ccc3c(c2)OCCO3)cs1	-2.8	-1.0	43.1*	-0.1	nt
CN1C(=O)c2cc(NC(=O)Cc3cccs3)ccc2OC[C@H]2O[C@H](CC(=O)O)CC[C@H]21	-1.8	6.3	-0.2	0.1	3.4[16.7 µM]
O=c1ccc(-c2ccccc2)n[nH]1	21.2*	5.3	0.3	nt	nt
COc1cccc(S(=O)(=O)N(C)C[C@H]2Oc3cc(C#CCN(C)C)ccc3S(=O)(=O)N([C@@H](C)CO)C[C@H]2C)c1	3.0	3.7	-0.1	-0.1	4.3[16.7 µM]
C[C@H](CO)N1C[C@H](C)[C@@H](CN(C)C(=O)c2ccncc2)Oc2ncc(-c3ccc(F)cc3)cc2C1=O	nt	nt	nt	0.1	-3.0[16.7 µM]
CCC(=O)Nc1ccc2c(c1)C(=O)N(C)[C@@H]1CC[C@@H](CC(=O)NCc3ccccc3)O[C@H]1CO2	-11.2	-13.8	0.0	0.1	5.3[16.7 µM]
N=C1/C(=C/c2ccc(Br)o2)C(=O)N=C2SC(CC(=O)N3CCCC3)=NN12	25.6*	-10.2	-0.1	nt	-6.6
CCCn1c(N)c(N(CCOC)C(=O)c2ccc(-c3ccccc3)cc2)c(=O)[nH]c1=O	-4.7	-2.9	-0.1	nt	-8.9
O=C(CSc1nccc(=O)[nH]1)NC1CCCc2ccccc21 (stereo not given)	-2.7	-3.4	-0.1	4.5	nt
C[C@@H]1CN([C@H](C)CO)C(=O)c2cc(C#Cc3cccc(F)c3)cnc2O[C@H]1CN(C)C(=O)C1CCC1	8.5	8.3	-0.1	67.2*	-14.9[16.7 µM]
Cc1noc(C)c1S(=O)(=O)N(C)C[C@@H]1Oc2c(NC(=O)c3cnccn3)cccc2C(=O)N([C@@H](C)CO)C[C@@H]1C	6.1	6.4	0.1	0.0	166.0*[16.7 µM]
COc1ccc(NC(=O)CC2C(=O)N(c3ccc(Cl)cc3)C(=S)N2CCc2ccccn2)cc1 (stereo not given)	0.5	-0.3	0.0	nt	11.4
O=C1c2ccccc2S(=O)(=O)N1CC(O)COc1ccc(Cl)cc1 (stereo not given)	nt	nt	nt	nt	0.4
Cc1ccc(CNS(=O)(=O)c2ccccc2[N+](=O)[O-])cc1	-4.2	-1.3	43.5*	3.2	nt
Cc1ccc(NC(=O)COC(=O)c2ccc([N+](=O)[O-])s2)c(C)c1	-7.5	0.0	0.3	0.1	nt
O=C(NC1=NCCS1)c1ccc(Cl)c(S(=O)(=O)N2CCCC2)c1	2.2	2.9	43.3*	nt	2.4
CS(=O)(=O)Nc1ccc2c(c1)[C@@H]1C[C@H](CC(=O)NCC3CC3)O[C@@H](CO)[C@@H]1O2	5.8	-55.9	-0.1	0.5	5.7[16.7 µM]
Cc1ccc(CSc2nnc(C)c(=O)[nH]2)cc1	0.1	3.0	43.0*	0.8	nt
COc1ccc(CNC(=O)C[C@@H]2C[C@@H]3c4cc(NC(=O)NC5CCCC5)ccc4O[C@@H]3[C@H](CO)O2)cc1	0.3	4.2	0.2	0.5	0.5[16.7 µM]
C[C@H](CO)N1C[C@H](C)[C@H](CN(C)C(=O)NC2CCCCC2)Oc2cc(/C=C/c3ccccc3)ccc2S1(=O)=O	24.9*	-3.1	-0.1	nt	-38.2[16.7 µM]
O=C(C(=O)N1CCN(Cc2ccccc2)CC1)c1c[nH]c2ccccc12	nt	0.4	0.2	nt	1.7
CCOc1ncccc1C(=O)N1CCCSC1=Nc1ccc(C(C)=O)cc1	-3.0	1.2	43.4*	3.1	4.4
SMILES	SIRT5 block	S100A4 inh HTS	FGF22 binding	E-sel inducer	miR-122 sensor
CCOC(=O)c1c(CSc2ccsc2)n(C)c2cc(Br)c(O)c(CN(C)C)c12	20.3*	-2.2	-0.2	0.5	nt
O=C(NCC[C@H]1CC[C@@H](NC(=O)Nc2cc(F)ccc2F)[C@H](CO)O1)Nc1ccc(F)cc1	32.7*	-13.1	0.6	-0.4	nt
COc1ccc(OC)c(NC(=O)C2CCN(S(=O)(=O)c3cccs3)CC2)c1	nt	nt	nt	nt	3.0
O=C(Nc1ccccc1)C1CCCN(C(=O)c2ccc(Cl)cc2)C1 (stereo not given)	-4.0	-4.1	43.0*	nt	nt
C[C@H](CO)N1C[C@H](C)[C@H](CN(C)Cc2ccc(C(=O)Nc3ccccc3N)cc2)Oc2ccc(NC(=O)CCC(F)(F)F)cc2CC1=O	-10.3	5.7	-0.1	nt	97.7*[16.7 µM]
C=CCN(CC=C)C(=S)NC(=O)Cc1cccc2ccccc12	-2.6	-12.7	43.4*	0.4	nt
Cc1cc([N+](=O)[O-])nn1CCC(=O)Nc1nccs1	-2.6	-5.1	43.1*	nt	nt
N=C1/C(=C\c2ccc(Br)o2)C(=O)N=C2SC(CC(=O)N3CCOCC3)=NN12	27.7*	-19.5	-0.1	nt	-4.8
CCOC(=O)CSc1ccc(C(=O)N2CCN(C)CC2)cc1[N+](=O)[O-]	-4.6	2.5	43.3*	-0.1	4.0
Cc1cc(C)n2nc(C(=O)OCC(=O)c3c[nH]c4ccccc34)nc2n1	-2.7	-1.4	43.8*	nt	nt
C[C@H](O)C#Cc1cnc2c(c1)C(=O)N([C@H](C)CO)C[C@H](C)[C@@H](CN(C)CC1CCCC1)O2	21.3*	7.8	-0.1	1.3	-19.1[16.7 µM]
O=C(Cc1ccccc1)N1CCN=C1SCc1cccc([N+](=O)[O-])c1	-2.6	-1.3	43.0*	0.4	nt
O=C(O)CSc1nnnn1C1CCCCC1	-1.2	-4.2	43.3*	nt	nt
Cc1noc(C)c1S(=O)(=O)N(C)C[C@H]1Oc2c(NC(=O)C3CC3)cccc2C(=O)N([C@H](C)CO)C[C@H]1C	-3.8	49.0	0.1	-0.2	-9.5[16.7 µM]
O=C(O)c1ccc(CSc2nc3ccc(NC(=O)c4ccccc4C(=O)O)cc3s2)cc1	17.1*	0.5	nt	nt	-1.2
Cc1cccc(S(=O)(=O)N[C@@H]2CC[C@H](CCNC(=O)c3cnccn3)O[C@@H]2CO)c1	3.3	2.6	0.0	-0.1	nt
COc1ccc(S(=O)(=O)Oc2cccc(/C=N/N=C3/NC(=O)C(CC(=O)O)S3)c2)cc1 (stereo not given)	1.2	-1.9	2.6*	-0.1	nt
CC(=O)Nc1ccc(NC(=O)CSc2nnc(NC(=O)c3ccccc3F)s2)cc1	6.2	-17.7	1.9*	0.2	-5.9
C[C@@H]1CCCCO[C@H](CN(C)S(=O)(=O)c2cccs2)[C@@H](C)CN([C@H](C)CO)C(=O)c2cc(NC(=O)CCCN(C)C)ccc2O1	-0.8	14.2	-0.1	-0.2	-2.5[16.7 µM]
C[C@H](CO)N1C[C@H](C)[C@@H](CN(C)C(=O)Nc2ccc(F)cc2)OCCCC[C@H](C)Oc2ccc(NS(=O)(=O)c3ccc(F)cc3)cc2C1=O	nt	nt	0.0	-0.1	2.3[16.7 µM]
